The values that follow come from article PMC4651627 (The Journal of organic chemistry, 2015).

The subject of one assay is NCI 60-cell line screen. Particulars: cited from earlier work.
Assay [1] relates to U937 cells. In words: Cell apoptosis analysis by flow cytometry. Particulars: 90 nM, 48 h, control cells 13.2%. It is filed as cell-based, human. (A flow cytometer gives signals particle by particle.)
For assay [2], the system named is U937 cells. In words: Cell cycle analysis by flow cytometry. It is filed as cell-based, human. The note with it: 90 nM, 48 h. The procedure, abridged:
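Exponentially growing U937 cells in RPMI-1640 with 10% FBS received test compound in DMSO (final 90 nM) or an equal amount of DMSO. After 48 h at 37 °C in CO2, cells were PBS-washed, fixed overnight in 70% ice-cold ethanol at 4 °C, and RNase-treated (100 µg/ml, 37 °C, 30 min).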

Assay [3] deals with small panel of cell lines (five human tumor cell lines, MCF-10A, NIH/3T3). In words: MTT cytotoxicity assay, summary over the panel of cell lines. It is filed as cell-based. For orientation: Tetrazolium assays rely on reduction of a dye to a coloured formazan, in cell work by metabolically active cells.
In another assay the test system is MDA-MB-231. It is filed as cell-based, human.
Assay [4] deals with MDA-MB-231 breast cancer cells. In words: DNA fragmentation analysis. It is filed as cell-based, human.

The structures appear in SMILES notation.

A word on the IC90: it is the point of the concentration-response curve where the effect stands at 90%. High values mean weaker potency, low ones greater potency.

Consider `C/C=C(\C)C(=O)O[C@@H]1[C@@H](O)[C@@H]2O[C@H]3[C@H](O[C@@H](CCC)CCCCCCC(=O)CCC(=O)OC[C@@H](O2)[C@H]1OC(=O)/C=C/c1ccccc1)O[C@H](C)[C@H](OC(C)=O)[C@@H]3O` [Ipomoeassin A], for which, in the assay with NCI 60-cell line screen, the “growth inhibition of different cancer cells” value was “strong and selective growth inhibition”.

Turning to `C/C=C(\C)C(=O)O[C@@H]1[C@@H](O)[C@@H]2O[C@H]3[C@H](O[C@@H](CCCCC)CCCCCCC(=O)CCC(=O)OC[C@@H](O2)[C@H]1OC(=O)/C=C/c1ccccc1)O[C@H](C)[C@H](OC(C)=O)[C@@H]3O` [Ipomoeassin F], the “percentage of apoptotic cells” value in the assay on U937 cells [1] is listed as 33.6%. In the assay on U937 cells [2], the G1 arrest is on record as ~ 25% and the “reduction of cell population in the G2/M phase” value is given as ~ 21%. In addition, in assay [3] (U937 vs MCF7), the “difference in toxicity between two cancer cell lines (U937 and MCF7)” value is recorded as ~ 8 fold. In addition, the “selectivity between tumor and non-tumor cell lines” value in assay [3] (tumor lines vs MCF-10A and NIH/3T3) is “no selectivity between tumor and non-tumor cell lines was observed”. This compound had an IC90 with MDA-MB-231 of 100 nM. The DNA fragmentation entry in assay [4] (100 nM ipomoeassin F (IC90), MDA-MB-231, 72 h) is given as “smaller DNA fragments”.

Regarding `CN[C@@H]1C[C@H]2O[C@@](C)([C@@H]1OC)n1c3ccccc3c3c4c(c5c6ccccc6n2c5c31)C(=O)NC4` [staurosporine, reference compound], in assay [4] (750 nM staurosporine (Figure 5), MDA-MB-231), the “DNA fragmentation (positive control)” value is given as “smaller DNA fragments”.
